Sampled rows, rich in hits. Any-hit rate of the full collection: about 3.9%.
OX1R antag-1 = antagonists of human orexin 1 receptor (OX1R). Orexin/Hypocretin receptor type 1 (Homo sapiens), O43613. OX1R-expressing cells, FRET antagonist read-out. inhibition, % at 6.6 µM. hit rate 1.8% among 330,000; in the data active = inhibition mostly above about 38%, no sharp cut-off; inactive = mostly below about 40%;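 note: 0% = agonist challenge alone and 100% = reference antagonist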
Target sequence (O43613 whole entry, looked up): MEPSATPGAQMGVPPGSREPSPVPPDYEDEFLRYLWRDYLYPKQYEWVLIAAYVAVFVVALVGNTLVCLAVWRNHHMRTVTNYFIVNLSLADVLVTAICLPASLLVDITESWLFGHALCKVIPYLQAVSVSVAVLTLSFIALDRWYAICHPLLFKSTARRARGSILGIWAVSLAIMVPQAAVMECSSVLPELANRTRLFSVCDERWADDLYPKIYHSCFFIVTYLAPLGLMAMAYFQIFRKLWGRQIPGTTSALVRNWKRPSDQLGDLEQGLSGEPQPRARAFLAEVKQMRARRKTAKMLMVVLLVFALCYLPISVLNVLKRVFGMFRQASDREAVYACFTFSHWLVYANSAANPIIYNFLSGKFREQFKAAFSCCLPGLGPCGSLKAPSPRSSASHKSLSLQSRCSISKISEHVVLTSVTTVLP
CHO parental Ca = ATP-evoked calcium signal inhibitors, parental CHO, primary screen, counter-screen for OX1R antagonist project, cell-based, fluorescence, Fluo-8 calcium dye | parental CHO-K1, ATP-induced calcium, Fluo-8 fluorescence | inhibition, % at 5.6 µM | hit rate 0.63% among 330,000;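 active = inhibition above that plate's mean sample inhibition plus 3 SD, cut at about 26% in these data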;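 note: 0% = ATP-challenged DMSO wells and 100% = DMSO wells without ATP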
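Material: parental CHO cells / Compound: single nominal dose of 5.6 µM per compound / Signal: Fluo-8 fluorescence / Replicates: singlicate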
OX1R antag-2 = OX1R (HCRTR1) antagonists, primary screen, fluorescence, CHO/OX1R cells, Fluo-8 calcium, orexin A. inhibition, % at 5 µM. hit rate 0.43% among 330,000. Fluo-8 calcium fluorescence. Orexin/Hypocretin receptor type 1 (Homo sapiens), O43613;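 active = inhibition above its plate's threshold, mean inhibition of all tested compounds on the plate plus 3 SD, cut at about 37% in these data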;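 note: 0% = orexin A challenge wells and 100% = SB-334867-A antagonist wells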
TAAR1 ag = human TAAR1 agonists, primary screen, Fluo-8 calcium fluorescence, CHO RD-HGA16 cells. Trace amine-associated receptor 1 (Homo sapiens), Q96RJ0. vehicle wells 0%, saturating PEA agonist 100%. activation, % at 3 µM. hit rate 0.99% among 360,000. AID 624467, 2012;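 active = activation above the mean activation of all test compounds in the run plus 3 SD, cut at about 38% in these data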
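Assay system: CHO-derived RD-HGA16 cells with stable Gα16 and human TAAR1; timing: 17-24 h seeding, 75 min 37 °C dye, 30 min RT; read-out: % activation from peak over basal fluorescence ratio, DMSO-to-PEA scaled; measured by: kinetic Fluo-8 calcium fluorescence; benchmarks: low control DMSO, high control PEA (EC100); doses: 3 µM single concentration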
TAAR1 antag = human TAAR1 antagonists, primary screen, Fluo-8 calcium fluorescence, CHO RD-HGA16 cells | antagonist | hit rate 1.5% among 360,000 | Trace amine-associated receptor 1 (Homo sapiens), Q96RJ0 | inhibition, % at 3 µM | AID 624466, 2012;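 active = inhibition above a per-plate cutoff, the mean inhibition of test compounds on that plate plus 3 SD, cut at about 49% in these data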;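 note: 0% = DMSO plus EC80 beta-PEA response and 100% = DMSO alone without agonist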
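Material: RD-HGA16 CHO cells with stable hTAAR1 and Gα16; Dosing: single nominal final test compound concentration of 3 µM; Schedule: seeding 17-24 h prior, 75-min 37 °C, 30-min RT dye loading; Detection: kinetic Fluo-8 calcium fluorescence measurement; Measure: % inhibition from peak post-agonist over basal fluorescence ratio; Benchmarks: vehicle and agonist controls.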
TAAR1 ag conf = human TAAR1 agonists, retest of hits, confirmation, Fluo-8 calcium fluorescence, CHO RD-HGA16 cells; activation, % at 3 µM; scaled: DMSO 0%, maximal phenethylamine 100%; hit rate 82% among 2,400; AID 651783, 2012; shares compounds with TAAR1 ag;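 active = activation above a cutoff set at the run's mean compound activation plus 3 SD, cut at about 39% in these data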
Ga16 ag counter = nonselective calcium mobilization agonists, CHO-Ga16 cells, counter-screen for hTAAR1 agonist project, cell-based, fluorescence, CHO-Ga16 parental line; activation, % at 3 µM; Fluo-8 calcium fluorescence; normalized to maximal ATP response, DMSO zero; hit rate 50% among 2,400; shares compounds with TAAR1 ag;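 active = activation above the run cutoff, the mean activation over all tested wells plus 3 SD, cut at about 12% in these data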;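 note: 0% = DMSO wells and 100% = maximal ATP response on the peak over basal ratio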
TAAR1 desensitize = TAAR1 desensitization by agonist hits, confirmation, counter-screen for TAAR1 agonist project, cell-based, fluorescence, tachyphylaxis. inhibition, % at 3 µM. AID 651951, 2012. CHO RD-HGA16 hTAAR1, Fluo-8 calcium, beta-PEA response inhibition. shares compounds with TAAR1 ag. hit rate 46% among 2,400;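 active = inhibition above the run cutoff, the mean inhibition of all test compounds plus 3 SD, cut at about 49% in these data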;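 note: beta-PEA stimulus applied at its EC80; loss of beta-PEA calcium signal after compound pretreatment read as receptor desensitization; 0% = DMSO with beta-PEA at EC80 and 100% = DMSO alone without agonist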
Ga16 nonsel ant = inhibition of ATP-evoked calcium response in CHO-Ga16 cells, counter-screen for TAAR1 agonist project, cell-based, fluorescence; AID 651952, 2012; inhibition, % at 3 µM; hit rate 39% among 2,400; shares compounds with TAAR1 ag; CHO-Ga16 ATP-induced calcium, Fluo-8 fluorescence;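 active = inhibition above the plate's mean compound inhibition plus 3 SD, computed per plate, cut at about 22% in these data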;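 note: 0% = EC80 ATP with DMSO and 100% = DMSO wells without ATP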
Numbers without * were called inactive; / = no result given.

SMILES	OX1R antag-1	CHO parental Ca	OX1R antag-2	TAAR1 ag	TAAR1 antag	TAAR1 ag conf	Ga16 ag counter	TAAR1 desensitize	Ga16 nonsel ant
COCCN1C(=O)CN(S(C)(=O)=O)CC1(C)C(=O)Nc1c(C)cccc1C (stereo unspecified)	/	/	/	1	-3	/	/	/	/
CC1=C/C(=C(/c2ccc(O)c(C)c2)c2ccccc2S(=O)(=O)O)C=CC1=O	16	-1	-3	3	-2	/	/	/	/
Cc1ccc(S(=O)(=O)Nc2ccc(O)c3ccccc23)c(C)c1	/	/	/	0	0	/	/	/	/
COCC(C)N1C(=O)Cc2c1nc(N)c1c(N)nc(N3CCN(c4ccccc4F)CC3)c(C#N)c21 (stereo unspecified)	35	-16	-5	52*	49*	49*	25*	63*	45*
Cc1cccc(NC(=S)NC(=O)Cc2ccccc2)c1C	/	/	/	82*	65*	77*	55*	46	32*
NC(=O)c1c(N)[nH]c(C(=O)c2ccccc2)c1-c1ccccc1Cl	/	/	/	9	19	/	/	/	/
O=C(NC(=S)NNC(=O)c1cccs1)c1ccc(Br)o1	4	4	5	116*	42	65*	46*	32	27*
NC(CO)c1csc(Nc2ccc(C(=O)c3ccccc3)cc2)n1 (stereo unspecified)	/	/	/	1	5	/	/	/	/
CCCC(=O)Nc1cccc(S(=O)(=O)N(C)c2ccccc2)c1	28	-10	-10	1	-4	/	/	/	/
O=C1C(Cl)=C(NCC2CCCO2)C(=O)N1CCc1ccccc1 (stereo unspecified)	4	-15	-19	74*	13	52*	2	9	8
Cc1cccn2c(CNCCc3ccccn3)c(C(=O)N3CCOCC3)nc12	24	-5	-16	49*	9	68*	5	41	18
CC(C)c1c(C(=O)N/N=C/c2ccoc2)nnn1-c1nonc1N	17	-2	-16	65*	-5	24	32*	18	7
CCCC(C(=O)Nc1ccc(S(=O)(=O)N2CCOCC2)cc1)c1ccccc1 (stereo unspecified)	5	11	28	96*	57*	86*	46*	69*	34*
Cc1ccc(C)c(NS(=O)(=O)c2cc(C(=O)N3CCc4ccccc4C3)ccc2Cl)c1	33	-26	-21	5	28	/	/	/	/
COc1ccc(N(CC(=O)NCc2ccc3c(c2)OCO3)C(=O)c2csnn2)cc1	7	-10	-18	2	-2	/	/	/	/
COc1cccc(COc2cc3ccccc3nc2C)c1	33	15	5	11	21	/	/	/	/
COc1ccccc1/C=C1\SC(=S)N(CCC(=O)Nc2cccc(O)c2)C1=O	0	-5	-9	63*	81*	71*	33*	67*	40*
O=C(Nc1ccc2nc3n(c(=O)c2c1)CCCCC3)C(=O)N1CCN(c2ccc(F)cc2)CC1	0	-24	-43	-1	-7	/	/	/	/

From PubChem BioAssay
